High-throughput results from PubChem.
Shown are actives, neighbours in structure and some others; about 1.2% of the full set was active somewhere.
RBBP9 inh = human RBBP9 hydrolase inhibition; 220,000 compounds, 0.2% hits; inhibition, % at 7.94 µM; recombinant RBBP9, FP-Rh probe fluorescence polarization;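 active = inhibition above the campaign mean of all tested compounds plus 3 SD, cut at about 14% in these data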;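 note: plate controls were DMSO wells with RBBP9 for no effect and wells lacking RBBP9 protein for full effect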
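Test system – recombinant human RBBP9 · Input – RBBP9 2.5 µM in dispensing solution, pre-mixing · Medium – Tris buffer pH 8.0, NaCl, Pluronic · Schedule – preincubation 30 min plus labeling 45 min at 25 °C · Measured by – fluorescence polarization · Measure – % inhibition · Controls – DMSO and no-protein wells · Replicates – one well per compound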
FID counter = fluorescent intercalator displacement, NS3 helicase counter-screen; DNA fluorescent intercalator displacement, fluorescence; inhibition, % at 7.9 µM; 290,000 compounds, 0.17% hits; AID 1845; in the data active = inhibition above about 37%;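 note: 0% = vehicle and 100% = reference compound; higher means more ethidium bromide displaced from hairpin DNA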
Rad51 HR inh = blocks human Rad51 in homologous recombination; Q06609; hRad51 DNA strand exchange, fluorescence dequenching; inhibition, % at 10 µM; 200,000 compounds, 0.085% hits; AID 1385;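 active = inhibition above 40% at the single screening dose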;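 note: 0% = DMSO control wells and 100% = blanks with heterologous ssDNA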
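Material: hRad51 filaments on single-stranded DNA; Reagent: Donor/quencher-labelled 47-bp dsDNA substrate; Compound: 10 µM final, single point; Schedule: 37 °C 15-min filament assembly, 30-min compound preincubation, 15-min exchange; Technique: FRET fluorescence, excitation 485 nm, emission 520 nm; Benchmarks: control wells and blank wells on each plate.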
Wee1 degr inh = blocks degradation of human Wee1 kinase; P30291; HeLa Luc-Wee1K328M stability, luciferase luminescence; 100% = proteasome inhibitor MG132 effect; 220,000 compounds, 1.2% hits; reporter increase, % at 5 µM;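 active = activation above the mean of all tested compounds plus 3 SD, set per screening run, cut at about 8.8% in these data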;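 note: cells exposed to compound for 20 h before luminescence read; 0% = DMSO alone and 100% = MG132 at 30 µM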
Target sequence (P30291 whole entry K328M): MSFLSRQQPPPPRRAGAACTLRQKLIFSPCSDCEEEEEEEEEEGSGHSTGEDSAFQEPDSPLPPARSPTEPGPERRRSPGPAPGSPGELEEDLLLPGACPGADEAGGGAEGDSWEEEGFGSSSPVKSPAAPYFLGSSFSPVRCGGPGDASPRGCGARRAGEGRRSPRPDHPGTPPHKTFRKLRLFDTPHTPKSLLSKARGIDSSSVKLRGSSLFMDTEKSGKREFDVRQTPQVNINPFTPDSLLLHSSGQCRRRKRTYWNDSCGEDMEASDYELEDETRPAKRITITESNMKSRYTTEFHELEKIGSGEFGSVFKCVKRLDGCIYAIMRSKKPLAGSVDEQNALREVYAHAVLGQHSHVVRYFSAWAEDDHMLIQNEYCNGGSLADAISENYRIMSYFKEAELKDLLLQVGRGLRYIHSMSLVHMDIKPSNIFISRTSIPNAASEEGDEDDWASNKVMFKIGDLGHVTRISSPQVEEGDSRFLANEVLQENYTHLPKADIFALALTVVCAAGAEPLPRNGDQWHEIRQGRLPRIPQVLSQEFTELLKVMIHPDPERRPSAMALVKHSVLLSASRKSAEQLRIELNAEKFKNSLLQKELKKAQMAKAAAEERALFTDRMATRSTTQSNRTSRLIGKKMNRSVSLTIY
Wee1 stab conf = confirmation of human Wee1 degradation inhibitors; shares compounds with Wee1 degr inh; HeLa Luc-Wee1K328M degradation, luminescence; vehicle 0%, proteasome-blocked wells 100%; activation, % at 5 µM; 1,100 compounds, 4% hits; in the data active = activation above about 8.9%
RBBP9 confirm = human RBBP9 inhibition, confirmation; inhibition, % at 7.94 µM; shares compounds with RBBP9 inh; AID 1537; recombinant RBBP9, FP-Rh probe fluorescence polarization; 410 compounds, 36% hits;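 active = inhibition above the hit cutoff derived for the primary screen, cut at about 15% in these data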;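 note: 0% = RBBP9 with DMSO and 100% = wells lacking RBBP9 protein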
The depositor's hits bear a star; . = not tested or not shown.

SMILES	RBBP9 inh	FID counter	Rad51 HR inh	Wee1 degr inh	Wee1 stab conf	others
COc1cccc(N=Nc2c(O)[nH]c(=S)[nH]c2=O)c1	-8	2	1	2	.
Cc1cc(OCC(=O)NC(Cc2ccc(Cl)cc2)C(=O)O)c2c3c(c(=O)oc2c1)CCCC3 (stereo not given)	.	7	.	.	.
COc1ccccc1N1CCN(Cc2ccc(SC)cc2)CC1	.	5	.	.	.
Cc1cc(C=C2C(=O)N(C)C(=S)N(C)C2=O)c(C)n1-c1cccnc1	-5	-11	-28	0	.
CC1=CC(C)C(COC(N)=O)(COC(N)=O)C(C)C1 (stereo not given)	-1	-12	48*	-1	.
O=[N+]([O-])c1ccc(CNCCc2ccccc2)cc1	.	11	.	.	.
Cn1c(NN=O)nc2ccccc21	-7	2	7	15*	2
COc1ccccc1NC(=O)c1cn(CCC#N)nc1-c1ccc(F)cc1	.	-19	.	.	.
CC12CN3CC(C)(CN(C1)C3c1ccco1)C2=O (stereo not given)	-3	-2	1	9.3*	.
CC(=O)OC1(c2ccccc2)CC(C(C)(C)C)CN(C(C)(C)C)C1 (stereo not given)	2	-2	.	14*	6
CCN(CC)C(=O)c1ccc2c(c1)C1C(Cl)C(Sc3ccccc3[N+](=O)[O-])CC1C(C(=O)O)N2 (stereo not given)	28*	13	-1	-1	.	RBBP9 confirm=11
CC12CN3CC(C)(CN(C1)C3c1cccs1)C2O (stereo not given)	-5	0	2	13*	0
O=C(C(Cc1ccccc1)NS(=O)(=O)c1ccc(F)cc1)N1CCC2(CC1)OCCO2 (stereo not given)	-8	-32	-10	-2	.
Cc1ccc(-c2nn(Cc3ccccc3)cc2C=O)cc1	-3	-5	8	9.1*	.
CC12CN3CC(C)(CN(C1)C3c1cccnc1)C2=O (stereo not given)	-7	-6	-7	5	.
O=C(C[N+]12CCC(CC1)C(CO)C2)c1ccc([N+](=O)[O-])cc1 (stereo not given)	-4	5	23	14*	3
Cc1ccc(-c2nn(Cc3ccccc3)cc2C=O)cc1C	-5	-14	2	3	.
Cc1ccc(NC(=O)CCNC(=O)N2C[C@H]3C[C@@H](C2)c2cccc(=O)n2C3)c(C)c1	.	-9	.	.	.
Cc1ccsc1C(=O)C1CCCN(Cc2cnc(N)nc2)C1 (stereo not given)	6	2	.	9.6*	.
CN1CC[C@@H](c2ccc(F)cc2)[C@H](COc2ccc3c(c2)OCO3)C1	.	.	-3	.	.
CCN(CC)CCCN=Cc1c(O)n(-c2ccccc2F)c(=O)[nH]c1=O	-5	-1	-4	36*	-1
O=C(COc1ccccc1)N1CCN(C/C=C/c2ccccc2)CC1	3	-20	4	1	.
CC1(C)C2([N+](=O)[O-])CN3CC1([N+](=O)[O-])CN(C2)C3c1cccnc1 (stereo not given)	-3	1	14	14*	0
COc1ccc(-c2cc(=NCC(=O)O)c3ccccc3o2)cc1	.	-7	.	.	.
C1CCCN(C2CCNCC2)CC1	.	6	.	.	.
SMILES	RBBP9 inh	FID counter	Rad51 HR inh	Wee1 degr inh	Wee1 stab conf	others
COc1ccccc1N1CCN(Cc2ccc(F)cc2)CC1	-13	-3	-7	14*	3
O=C(COc1ccc(Cl)cc1)N1CCN(C/C=C/c2ccccc2)CC1	-5	-20	-7	17*	3
CC(NCc1ccc(Cl)cc1)C(O)c1ccccc1 (stereo not given)	-5	7	-5	8.9*	.
CN1C2CCC1/C(=C/c1ccccn1)C(=O)/C2=C\c1ccccn1	-2	-4	1	21*	.
CCN(CC)P(=O)(/C=C(\Cl)c1ccccc1)/C=C(\Cl)c1ccccc1	-6	-10	-5	-1	.
O=P(Oc1ccccc1)(Oc1ccccc1)c1ccccc1	8	-37	-27	1	.
CN(C)C1(CNC(=O)Cc2ccccc2F)CCCCC1	.	-2	.	.	.
CCOc1ccc([N+](=O)[O-])cc1CNCCc1ccccc1	-1	13	9	11*	-2
Cc1c2ccncc2c(C)c2c1[nH]c1ccccc12	-3	54*	5	-2	.
O=C(c1cccn2c(=O)c3cc(Cl)ccc3nc12)N1CCC2(CC1)OCCO2	-11	-2	-1	-2	.
COc1ccc(N=Nc2c(O)[nH]c(=S)[nH]c2=O)cc1	-6	-2	-6	9.8*	.
COc1ccc(-c2cc(=NCCCCCC(=O)O)c3cc(C)ccc3o2)cc1	-1	-13	20	17*	3
CN1CCN(Cc2nc3ccccc3n2C)CC1	-9	-1	3	-1	.
